In brackets after ≈: the same amount, converted by molar mass. One block for each molecule: values may come before it.
How the values were obtained:
Assay type in all cases: functional
[1] = test system: Escherichia coli; test: Selectivity index, ratio of MIC for against extended-spectrum beta-lactamase producing Escherichia coli isolate 209285 to MIC for extended-spectrum beta-lactamase producing Escherichia coli isolate 209285 in presence of BPL
[2] = test system: Escherichia coli; test: Antibacterial activity against extended-spectrum beta-lactamase producing Escherichia coli isolate 208687 after 18 hrs in presence of BPL by CLSI broth microdilution method; conditions: isolate 208687, 18 h
In short: (§1)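 CLSI broth microdilution against clinical isolates (ESBL E. coli, KPC-2 MDR K. pneumoniae, IMP-4 MDR P. aeruginosa; five per species). Iron limitation: Mueller-Hinton broth supplemented with 16 mg/liter 2,2'-bipyridyl to complex iron and induce iron uptake systems. Read-out: MIC.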

[3] = test system: Escherichia coli; test: Selectivity index, ratio of MIC for against extended-spectrum beta-lactamase producing Escherichia coli isolate 208687 to MIC for extended-spectrum beta-lactamase producing Escherichia coli isolate 208687 in presence of BPL
[4] = test system: Escherichia coli; test: Selectivity index, ratio of MIC for against extended-spectrum beta-lactamase producing Escherichia coli isolate 106342 to MIC for extended-spectrum beta-lactamase producing Escherichia coli isolate 106342 in presence of BPL
[5] = test system: Escherichia coli; test: Antibacterial activity against extended-spectrum beta-lactamase producing Escherichia coli isolate 208687 after 18 hrs by CLSI broth microdilution method; conditions: isolate 208687, 18 h
[6] = test system: Pseudomonas aeruginosa; test: Selectivity index, ratio of MIC for against IMP-4 producing Pseudomonas aeruginosa isolate 207272 to MIC for against IMP-4 producing Pseudomonas aeruginosa isolate 207272 in presence of BPL
[7] = test system: Escherichia coli; test: Antibacterial activity against Escherichia coli isolate 210737 after 18 hrs by CLSI broth microdilution method; conditions: isolate 210737, 18 h
[8] = test system: Klebsiella pneumoniae; test: Antibacterial activity against KPC-2 producing Klebsiella pneumoniae isolate 209735 after 18 hrs in presence of BPL by CLSI broth microdilution method; conditions: isolate 209735, 18 h; in short: as §1
[9] = test system: Pseudomonas aeruginosa; test: Antibacterial activity against IMP-4 producing Pseudomonas aeruginosa isolate 208247 after 18 hrs in presence of BPL by CLSI broth microdilution method; conditions: isolate 208247, 18 h; in short: as §1
[10] = test system: Pseudomonas aeruginosa; test: Antibacterial activity against IMP-4 producing Pseudomonas aeruginosa isolate 212886 after 18 hrs by CLSI broth microdilution method; conditions: isolate 212886, 18 h
[11] = test system: Klebsiella pneumoniae; test: Antibacterial activity against KPC-2 producing Klebsiella pneumoniae isolate 212229 after 18 hrs in presence of BPL by CLSI broth microdilution method; conditions: isolate 212229, 18 h; in short: as §1
[12] = test system: Escherichia coli; test: Antibacterial activity against extended-spectrum beta-lactamase producing Escherichia coli isolate 212648 after 18 hrs by CLSI broth microdilution method; conditions: isolate 212648, 18 h
[13] = test system: Klebsiella pneumoniae; test: Selectivity index, ratio of MIC for against KPC-2 producing Klebsiella pneumoniae isolate 212423 to MIC for against KPC-2 producing Klebsiella pneumoniae isolate 212423 in presence of BPL
[14] = test system: Klebsiella pneumoniae; test: Antibacterial activity against KPC-2 producing Klebsiella pneumoniae isolate 212229 after 18 hrs by CLSI broth microdilution method; conditions: isolate 212229, 18 h
[15] = test system: Pseudomonas aeruginosa; test: Antibacterial activity against IMP-4 producing Pseudomonas aeruginosa isolate 207272 after 18 hrs in presence of BPL by CLSI broth microdilution method; conditions: isolate 207272, 18 h; in short: as §1
[16] = test system: Klebsiella pneumoniae; test: Selectivity index, ratio of MIC for against KPC-2 producing Klebsiella pneumoniae isolate 209632 to MIC for against KPC-2 producing Klebsiella pneumoniae isolate 209632 in presence of BPL
[17] = test system: Pseudomonas aeruginosa; test: Antibacterial activity against IMP-4 producing Pseudomonas aeruginosa isolate 207272 after 18 hrs by CLSI broth microdilution method; conditions: isolate 207272, 18 h
[18] = test system: Klebsiella pneumoniae; test: Antibacterial activity against KPC-2 producing Klebsiella pneumoniae isolate 209735 after 18 hrs by CLSI broth microdilution method; conditions: isolate 209735, 18 h
[19] = test system: Pseudomonas aeruginosa; test: Antibacterial activity against IMP-4 producing Pseudomonas aeruginosa isolate 209471 after 18 hrs by CLSI broth microdilution method; conditions: isolate 209471, 18 h
[20] = test system: Escherichia coli; test: Antibacterial activity against extended-spectrum beta-lactamase producing Escherichia coli isolate 106342 after 18 hrs by CLSI broth microdilution method; conditions: isolate 106342, 18 h
[21] = test system: Klebsiella pneumoniae; test: Antibacterial activity against KPC-2 producing Klebsiella pneumoniae isolate 212423 after 18 hrs in presence of BPL by CLSI broth microdilution method; conditions: isolate 212423, 18 h; in short: as §1
[22] = test system: Klebsiella pneumoniae; test: Antibacterial activity against KPC-2 producing Klebsiella pneumoniae isolate 209632 after 18 hrs in presence of BPL by CLSI broth microdilution method; conditions: isolate 209632, 18 h; in short: as §1
[23] = test system: Escherichia coli; test: Antibacterial activity against extended-spectrum beta-lactamase producing Escherichia coli isolate 106342 after 18 hrs in presence of BPL by CLSI broth microdilution method; conditions: isolate 106342, 18 h; in short: as §1
[24] = test system: Escherichia coli; test: Antibacterial activity against extended-spectrum beta-lactamase producing Escherichia coli isolate 209285 after 18 hrs in presence of BPL by CLSI broth microdilution method; conditions: isolate 209285, 18 h; in short: as §1
[25] = test system: Escherichia coli; test: Antibacterial activity against extended-spectrum beta-lactamase producing Escherichia coli isolate 212648 after 18 hrs in presence of BPL by CLSI broth microdilution method; conditions: isolate 212648, 18 h; in short: as §1
[26] = test system: Escherichia coli; test: Selectivity index, ratio of MIC for against Escherichia coli isolate 210737 to MIC for Escherichia coli isolate 210737 in presence of BPL
[27] = test system: Klebsiella pneumoniae; test: Antibacterial activity against KPC-2 producing Klebsiella pneumoniae isolate 212232 after 18 hrs by CLSI broth microdilution method; conditions: isolate 212232, 18 h
[28] = test system: Klebsiella pneumoniae; test: Selectivity index, ratio of MIC for against KPC-2 producing Klebsiella pneumoniae isolate 212229 to MIC for against KPC-2 producing Klebsiella pneumoniae isolate 212229 in presence of BPL
[29] = test system: Escherichia coli; test: Antibacterial activity against Escherichia coli isolate 210737 after 18 hrs in presence of BPL by CLSI broth microdilution method; conditions: isolate 210737, 18 h; in short: as §1
[30] = test system: Klebsiella pneumoniae; test: Antibacterial activity against KPC-2 producing Klebsiella pneumoniae isolate 212423 after 18 hrs by CLSI broth microdilution method; conditions: isolate 212423, 18 h
[31] = test system: Klebsiella pneumoniae; test: Antibacterial activity against KPC-2 producing Klebsiella pneumoniae isolate 209632 after 18 hrs by CLSI broth microdilution method; conditions: isolate 209632, 18 h
[32] = test system: Pseudomonas aeruginosa; test: Antibacterial activity against IMP-4 producing Pseudomonas aeruginosa isolate 209471 after 18 hrs in presence of BPL by CLSI broth microdilution method; conditions: isolate 209471, 18 h; in short: as §1
[33] = test system: Pseudomonas aeruginosa; test: Antibacterial activity against IMP-4 producing Pseudomonas aeruginosa isolate 209321 after 18 hrs by CLSI broth microdilution method; conditions: isolate 209321, 18 h
[34] = test system: Pseudomonas aeruginosa; test: Selectivity index, ratio of MIC for against IMP-4 producing Pseudomonas aeruginosa isolate 208247 to MIC for against IMP-4 producing Pseudomonas aeruginosa isolate 208247 in presence of BPL
[35] = test system: Pseudomonas aeruginosa; test: Antibacterial activity against IMP-4 producing Pseudomonas aeruginosa isolate 208247 after 18 hrs by CLSI broth microdilution method; conditions: isolate 208247, 18 h
[36] = test system: Klebsiella pneumoniae; test: Selectivity index, ratio of MIC for against KPC-2 producing Klebsiella pneumoniae isolate 212232 to MIC for against KPC-2 producing Klebsiella pneumoniae isolate 212232 in presence of BPL
[37] = test system: Klebsiella pneumoniae; test: Selectivity index, ratio of MIC for against KPC-2 producing Klebsiella pneumoniae isolate 209735 to MIC for against KPC-2 producing Klebsiella pneumoniae isolate 209735 in presence of BPL
[38] = test system: Pseudomonas aeruginosa; test: Antibacterial activity against IMP-4 producing Pseudomonas aeruginosa isolate 212886 after 18 hrs in presence of BPL by CLSI broth microdilution method; conditions: isolate 212886, 18 h; in short: as §1
[39] = test system: Escherichia coli; test: Selectivity index, ratio of MIC for against extended-spectrum beta-lactamase producing Escherichia coli isolate 212648 to MIC for extended-spectrum beta-lactamase producing Escherichia coli isolate 212648 in presence of BPL
[40] = test system: Escherichia coli; test: Antibacterial activity against extended-spectrum beta-lactamase producing Escherichia coli isolate 209285 after 18 hrs by CLSI broth microdilution method; conditions: isolate 209285, 18 h
[41] = test system: Pseudomonas aeruginosa; test: Antibacterial activity against IMP-4 producing Pseudomonas aeruginosa isolate 209321 after 18 hrs in presence of BPL by CLSI broth microdilution method; conditions: isolate 209321, 18 h; in short: as §1
[42] = test system: Klebsiella pneumoniae; test: Antibacterial activity against KPC-2 producing Klebsiella pneumoniae isolate 212232 after 18 hrs in presence of BPL by CLSI broth microdilution method; conditions: isolate 212232, 18 h; in short: as §1

- MIC [2]: 0.25 µg/mL
- MIC [5]: 2 µg/mL (≈ 3.03 µM)
- MIC [7]: 0.5 µg/mL (≈ 0.758 µM)
- MIC [8]: 2 µg/mL
- MIC [9]: 64 µg/mL
- MIC [10]: > 64 µg/mL
- MIC [11]: 0.5 µg/mL
- MIC [12]: 1 µg/mL (≈ 1.52 µM)
- MIC [14]: 1 µg/mL (≈ 1.52 µM)
- MIC [15]: 64 µg/mL
- MIC [17]: 64 µg/mL (≈ 97 µM)
- MIC [18]: 2 µg/mL (≈ 3.03 µM)
- MIC [19]: > 64 µg/mL
- MIC [20]: 2 µg/mL (≈ 3.03 µM)
- MIC [21]: 1 µg/mL
- MIC [22]: 0.5 µg/mL
- MIC [23]: 2 µg/mL
- MIC [24]: 1 µg/mL
- MIC [25]: 1 µg/mL
- MIC [27]: 2 µg/mL (≈ 3.03 µM)
- MIC [29]: 0.25 µg/mL
- MIC [30]: 2 µg/mL (≈ 3.03 µM)
- MIC [31]: 1 µg/mL (≈ 1.52 µM)
- MIC [32]: > 64 µg/mL
- MIC [33]: > 64 µg/mL
- MIC [35]: 64 µg/mL (≈ 97 µM)
- MIC [38]: > 64 µg/mL
- MIC [40]: 2 µg/mL (≈ 3.03 µM)
- MIC [41]: > 64 µg/mL
- MIC [42]: 1 µg/mL
Structure (SMILES): Cc1csc(SC[C@@H]2[C@H](NC(=O)/C(=N\OC(c3cc(=O)c(O)cn3O)C(C)C)c3csc(N)n3)C(=O)N2S(=O)(=O)O)n1 (stereo partly specified)
- Selectivity Index [1]: 2
- Selectivity Index [3]: 8
- Selectivity Index [4]: 1
- Selectivity Index [6]: 1
- Selectivity Index [13]: 2
- Selectivity Index [16]: 2
- Selectivity Index [26]: 2
- Selectivity Index [28]: 2
- Selectivity Index [34]: 1
- Selectivity Index [36]: 2
- Selectivity Index [37]: 1
- Selectivity Index [39]: 1

Structure (SMILES): C[C@@H](O)[C@H]1C(=O)N2C(C(=O)O)=C(S[C@@H]3CN[C@H](C(=O)N(C)C)C3)[C@H](C)[C@H]12 [MEROPENEM]
- MIC [5]: 0.125 µg/mL (≈ 0.326 µM)
- MIC [7]: 0.125 µg/mL (≈ 0.326 µM)
- MIC [12]: 8 µg/mL (≈ 20.9 µM)
- MIC [14]: > 64 µg/mL
- MIC [19]: 32 µg/mL (≈ 83.4 µM)
- MIC [20]: 8 µg/mL (≈ 20.9 µM)
- MIC [27]: > 64 µg/mL
- MIC [35]: 32 µg/mL (≈ 83.4 µM)
- MIC [40]: 1 µg/mL (≈ 2.61 µM)

From ChEMBL document CHEMBL4152188, “Design, synthesis and biological evaluation of C(4) substituted monobactams as antibacterial agents against multidrug-resistant Gram-negative bacteria” (Eur J Med Chem, 2018)
